Measurements of several laboratories.
Protocols differ between the studies behind these lines.
PTGS2: Prostaglandin G/H synthase 2 (PTGS2, Homo sapiens, UniProt P35354)
NPY2R: Neuropeptide Y receptor type 2 (NPY2R, Homo sapiens, UniProt P49146)
CASP7: Caspase-7 (CASP7, Homo sapiens, UniProt P55210)
Dipeptidyl peptidase 2: Dipeptidyl peptidase 2 (Homo sapiens, UniProt Q9UHL4)

SMILES	target	test	conditions	inhibition [%]
CS(=O)(=O)c1ccc(-c2ncccc2-c2nc3ccccc3s2)cc1	PTGS2	enzyme activity, inhibitor, absorbance	10 µM	84.7
C#Cc1n[nH]c2c(-c3cn(C(C)c4ccccn4)c(=O)[nH]c3=O)cc(F)cc12 (stereo not drawn)	Platelet-derived growth factor receptor beta (PDGFRB, Homo sapiens, UniProt P09619)	enzyme activity, inhibitor	1 µM	6.6
CCN(CC)CCCC[C@H](NC(=O)[C@H](CC(C)C)NC(=O)[C@H](C)NC(=O)[C@H](Cc1ccccc1)NC(=O)c1ccc(C(C)(C)C)cc1)C(=O)N[C@@H](CO)C(=O)OC	NPY2R	ligand displacement, radioligand	10 µM	10
CN(C)Cc1ccc(-c2nc3ccccc3s2)c(-c2cccc(O)c2)c1	PTGS2	enzyme activity, inhibitor, absorbance	10 µM	1
CC(=O)N[C@@H](CC(=O)O)C(=O)N[C@@H](CC(N)=O)C(=O)N[C@@H](CC(C)C)C(=O)N[C@H](C=O)CC(=O)O	CASP7	enzyme activity, inhibitor	0.5 µM	89
CC(C)N1CCC[C@H]1CNC(=O)c1cn(C2CCCC2)c(=O)c2c1c1ccccc1n2C	NPY2R	ligand displacement, radioligand	10 µM	3
COCc1c(-c2cc3cc(C)cc(OC)c3s2)c2c(N)ncnn2c1CN1CCNC(=O)C1	Alpha-2B adrenergic receptor (ADRA2B, Homo sapiens, UniProt P18089)	ligand displacement, radioligand	10 µM	34
CS(=O)(=O)c1ccc(-c2ncc(Cl)cc2-c2nc3ccccc3s2)cc1	PTGS2	enzyme activity, inhibitor, absorbance	10 µM	98
CCOC(=O)c1ccc(OC(=O)CCCCCNC(=N)N)cc1	Dipeptidyl peptidase 2	enzyme activity, inhibitor	10 µM	83
C1=Cc2ccccc2Nc2ccccc21	Dihydrofolate reductase (folA, Escherichia coli, UniProt P0ABQ4)	enzyme activity, inhibitor	1 mM	~87
CC(C)C[C@H](NC(=O)[C@H](Cc1ccccc1)NC(=O)c1cnccn1)B(O)O	Dipeptidyl peptidase 2	enzyme activity, inhibitor	33 µM	78.7
CN(C)C(=O)COC(=O)Cc1ccc(OC(=O)c2ccc(NC(=N)N)cc2)cc1	Dipeptidyl peptidase 2	enzyme activity, inhibitor	10 µM	20
Cn1cc(-c2cc(F)cc(N3CCn4c(cc5c4CCCC5)C3=O)c2CO)cc(Nc2ccc(N3CCN(C4COC4)CC3)cn2)c1=O	Protein kinase C zeta type (PRKCZ, Homo sapiens, UniProt Q05513)	enzyme activity, inhibitor	0.1 µM	-2
COc1cc(Nc2ncc(F)c(Nc3ccc4c(n3)NC(=O)C(C)(C)O4)n2)cc(OC)c1OC	Serine/threonine-protein kinase pim-3 (PIM3, Homo sapiens, UniProt Q86V86)	binding, competition with immobilised ligand	10 µM	38
Nc1ccc(-c2nc3ccccc3s2)c(-c2ccc(O)cc2)c1	PTGS2	enzyme activity, inhibitor, absorbance	10 µM	15.3
O=C(Nc1cccnn1)N1CCN([C@@H]2CCOc3cc(C(F)(F)F)ccc32)CC1	Glucagon receptor (GCGR, Homo sapiens, UniProt P47871)	cell-free assay	20 µM	-1
N=C(N)c1ccc2cc(OC(=O)c3ccc(N=C(N)N)cc3)ccc2c1	CASP7	enzyme activity, inhibitor	10 µM	1
CN(C)Cc1ccc(-c2nc3ccccc3s2)c(-c2ccc(O)cc2)c1	PTGS2	enzyme activity, inhibitor, absorbance	10 µM	0
N#Cc1ccc(NCCNCC(=O)N2N=CCC2C#N)nc1 (stereo not drawn)	Dipeptidyl peptidase 2	enzyme activity, inhibitor	1 µM	8
Nc1ccc(-c2nc3ccccc3s2)c(-c2cccc(O)c2)c1	PTGS2	enzyme activity, inhibitor, absorbance	10 µM	33.3
Cn1cc(-c2cccc(N3CCc4c(sc5c4CC(C)(C)C5)C3=O)c2CO)cc(Nc2ccncn2)c1=O	Dual specificity tyrosine-phosphorylation-regulated kinase 3 (DYRK3, Homo sapiens, UniProt O43781)	enzyme activity, inhibitor	1 µM	6
